Test results as given in ChEMBL document CHEMBL1944548, “Discovery of kinase spectrum selective macrocycle (16E)-14-methyl-20-oxa-5,7,14,26-tetraazatetracyclo[19.3.1.1(2,6).1(8,12)]heptacosa-1(25),2(26),3,5,8(27),9,11,16,21,23-decaene (SB1317/TG02), a potent inhibitor of cyclin dependent kinases (CDKs), Janus kinase 2 (JAK2), and fms-like tyrosine …” (J Med Chem, 2012).
pIC50: −log10 of the molar value. ≈ marks a conversion by molar mass, not a printed value. Calls of active or inactive are those of the source. The rule behind the calls is not given here.

Legend:
[1] = test system: Ramos; experiment: Antitumor activity against human Ramos cells xenografted in BALB/c nude mouse assessed as tumor growth inhibition at 75 mg/kg, po qd on a 2 days on and 5 days off schedule for 15 days; assay type: functional; details: read-out: GI
[2] = test system: Ramos; experiment: Antitumor activity against human Ramos cells xenografted in BALB/c nude mouse assessed as tumor growth inhibition at 15 mg/kg, ip qd on a 5 days on 5 days off schedule for 15 days; assay type: functional; details: route intraperitoneal, read-out: GI
[3] = Half life in dog liver microsomes at 5 uM by LC-MS/MS analysis; assay type: ADME, Canis lupus familiaris, Microsome
Method in brief: (§1)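 5 μM with mouse, rat, dog or human liver microsomes (~0.87 mg/mL), 50 mM potassium phosphate pH 7.4, NADPH regeneration system, 37 °C.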

[4] = AUC (0 to infinity) in BALB/c mouse at 75 mg/kg, po by LC-MS/MS analysis; assay type: ADME, organism-based; set-up: time infinity, dose 75 mg/kg, route oral; details: plasma
Method in brief: (§2)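 Male BALB/c mice (~10−12 weeks, 17−22 g) gavaged with 75 mg/kg as a suspension in 0.5% methylcellulose/0.1% Tween 80. Serial blood by cardiac puncture over 0−24 h into K3EDTA, plasma stored at −70 °C, LC−MS/MS; parameters by noncompartmental analysis.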

[5] = test system: HCT-116; experiment: Antitumor activity against human HCT116 cells xenografted in BALB/c nude mouse assessed as tumor growth inhibition at 50 mg/kg, po qd administered thrice in a week for 15 days; assay type: functional, organism-based; set-up: dose 50 mg/kg
Method in brief: (§3)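 Female BALB/c nude mice implanted sc with 5 × 10^6 HCT-116 cells; treatment began day 8 after inoculation when tumors were 75–144 mm3 (group mean 105 mm3), 9–10 mice/group. Oral gavage at 50 or 75 mg/kg, Mon/Wed/Fri, in 0.5% methylcellulose/0.1% Tween 80, to day 15. Volume (w2l)/2 measured twice weekly. %TGI from day-15 median volumes vs vehicle.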

[6] = Apparent permeability of the compound from apical to basolateral side in human Caco2 cells at 5 uM after 21 to 28 days by LC/MS analysis; assay type: ADME, cell-based; details: Caco-2
Method in brief: (§4)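 5 μM in HBSS (DMSO <1%) dosed apical or basolateral on 21−28-day confluent Caco-2 monolayers, both sides pH 7.4. Sampled at 2 h, quantified by LC/MS with four-point calibration. Monolayer integrity checked by pre-experiment TEER (450−650 Ωcm2) and Lucifer yellow; efflux ratio = Papp B→A / Papp A→B.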

[7] = biological target: Cyclin-dependent kinase 2 (Homo sapiens) (UniProt P24941); experiment: Inhibition of CDK2 in human HCT116 cells assessed as Rb phosphorylation at 200 nM after 24 hrs by Western blot analysis; assay type: cell-based; details: HCT-116
Method in brief: (§5)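 HCT-116 cells (2 × 10^5 in McCoy's medium with 2 mM L-glutamine and 10% FBS) seeded 16−24 h before dosing. Each dish exposed to one compound concentration or DMSO for 24 h. Lysis in modified RIPA buffer; protein by Bradford. 30 μg lysate run on 10% SDS−PAGE, blotted to PVDF, probed for phospho-Rb and β-actin. ECL detection.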

[8] = Solubility of the compound in PBS buffer at 250 uM at pH 7 by UV spectrophotometry; assay type: physicochemical
[9] = AUC (0 to infinity) in BALB/c mouse at 5 mg/kg, iv by LC-MS/MS analysis; assay type: ADME, organism-based; set-up: time infinity, dose 5 mg/kg, route intravenous; details: plasma
[10] = Plasma protein binding in human at 1000 ng/ml after 4 hrs by equilibrium dialysis method; assay type: ADME, cell-free; details: read-out: PPB
Method in brief: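 Equilibrium dialysis of plasma (mouse, dog, human) spiked to 1000 ng/mL against PBS, 4 h at 37 °C. Buffer side extracted in triplicate with MTBE, dried, reconstituted in methanol/water 60:40, measured by LC−MS/MS.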

[11] = Oral bioavailability in Beagle dog at 10 mg/kg by LC-MS/MS analysis; details: in vivo
[12] = Clearance in BALB/c mouse at 5 mg/kg, iv by LC-MS/MS analysis; assay type: ADME, organism-based; set-up: dose 5 mg/kg, route intravenous; details: in vivo
[13] = Oral bioavailability in Wistar rat at 10 mg/kg by LC-MS/MS analysis; details: in vivo
[14] = biological target: Tyrosine-protein kinase JAK2 (Homo sapiens, UniProt O60674); experiment: Inhibition of recombinant JAK2 using poly(Glu,Ala,Tyr) as substrate after 2 hrs by luminescence assay
Chain of Tyrosine-protein kinase JAK2 (O60674 whole entry): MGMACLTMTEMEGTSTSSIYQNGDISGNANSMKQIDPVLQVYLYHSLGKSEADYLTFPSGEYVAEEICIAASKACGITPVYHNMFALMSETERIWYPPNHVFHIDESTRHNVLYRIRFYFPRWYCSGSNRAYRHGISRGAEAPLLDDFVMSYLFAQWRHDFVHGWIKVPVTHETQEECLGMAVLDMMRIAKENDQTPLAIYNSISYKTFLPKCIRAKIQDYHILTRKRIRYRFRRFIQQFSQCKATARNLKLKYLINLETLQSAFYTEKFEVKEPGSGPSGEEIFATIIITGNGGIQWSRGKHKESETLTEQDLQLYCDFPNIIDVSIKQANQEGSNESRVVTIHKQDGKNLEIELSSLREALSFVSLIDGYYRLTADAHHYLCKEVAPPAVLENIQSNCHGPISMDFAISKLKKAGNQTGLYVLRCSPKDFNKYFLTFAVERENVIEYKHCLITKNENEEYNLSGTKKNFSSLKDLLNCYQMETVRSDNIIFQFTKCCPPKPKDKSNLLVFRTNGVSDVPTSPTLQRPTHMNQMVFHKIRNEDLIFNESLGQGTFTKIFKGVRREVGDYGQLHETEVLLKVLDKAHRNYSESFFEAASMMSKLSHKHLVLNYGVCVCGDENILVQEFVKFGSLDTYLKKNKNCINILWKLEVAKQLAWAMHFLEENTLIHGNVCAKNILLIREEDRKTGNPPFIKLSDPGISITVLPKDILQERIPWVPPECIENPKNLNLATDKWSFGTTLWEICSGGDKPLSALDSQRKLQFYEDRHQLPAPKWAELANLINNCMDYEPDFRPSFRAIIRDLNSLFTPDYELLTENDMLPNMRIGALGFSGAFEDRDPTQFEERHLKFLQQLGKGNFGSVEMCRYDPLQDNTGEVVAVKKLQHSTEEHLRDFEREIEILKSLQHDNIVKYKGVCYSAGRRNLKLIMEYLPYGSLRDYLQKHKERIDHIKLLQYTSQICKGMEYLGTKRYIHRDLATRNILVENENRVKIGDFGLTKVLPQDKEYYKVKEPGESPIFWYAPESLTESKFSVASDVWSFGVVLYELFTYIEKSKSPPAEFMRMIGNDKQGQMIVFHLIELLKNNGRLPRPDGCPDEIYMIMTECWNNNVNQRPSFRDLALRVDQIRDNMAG

[15] = biological target: Cytochrome P450 2D6 (Homo sapiens, UniProt P10635); experiment: Inhibition of CYP2D6 in human liver microsomes using dextromethorphan as substrate after 30 mins by LC-MS/MS analysis; assay type: ADME, Microsome
Chain of Cytochrome P450 2D6 (P10635 whole entry): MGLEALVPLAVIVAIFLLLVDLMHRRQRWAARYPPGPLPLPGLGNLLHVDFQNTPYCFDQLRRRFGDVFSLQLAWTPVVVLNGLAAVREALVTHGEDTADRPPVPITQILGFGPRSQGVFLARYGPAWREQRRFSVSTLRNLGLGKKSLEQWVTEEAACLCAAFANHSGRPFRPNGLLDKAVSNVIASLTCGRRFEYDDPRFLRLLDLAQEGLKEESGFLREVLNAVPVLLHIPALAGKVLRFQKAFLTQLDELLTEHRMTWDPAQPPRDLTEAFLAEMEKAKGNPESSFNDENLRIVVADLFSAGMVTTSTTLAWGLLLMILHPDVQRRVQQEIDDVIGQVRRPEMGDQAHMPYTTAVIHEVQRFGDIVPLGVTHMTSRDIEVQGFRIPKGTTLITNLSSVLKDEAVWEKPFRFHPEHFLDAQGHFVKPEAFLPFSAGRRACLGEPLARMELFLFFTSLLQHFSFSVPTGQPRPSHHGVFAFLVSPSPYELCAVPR
Method in brief: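 Human liver microsomes with 1 mM NADPH at 37 °C. Test concentrations 0.05, 0.25, 0.5, 2.5, 5 and 25 μM; final DMSO 0.35%. CYP1A: 0.25 mg/mL microsomes, ethoxyresorufin 0.5 μM, 5 min. CYP2D6: 0.5 mg/mL microsomes, dextromethorphan 5 μM, 30 min. IC50 from the fall in metabolite formation versus vehicle control. Selective inhibitors served as positive controls.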

[16] = test system: Ramos; experiment: Antitumor activity against human Ramos cells xenografted in po/ip dosed BALB/c nude mouse assessed as tumor growth inhibition; assay type: functional, organism-based
Method in brief: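 Female BALB/c nude mice implanted sc in right flank with 7 × 10^6 Ramos cells; dosing began 12 days after inoculation at about 200 mm3, n = 8–10/group. Arms: 75 mg/kg po q.d. 2 days on/5 off in MC/Tween, or 15 mg/kg ip q.d.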

[17] = Oral bioavailability in BALB/c mouse at 75 mg/kg by LC-MS/MS analysis; assay type: ADME, organism-based; details: in vivo; method in brief: as §2
[18] = Half life in human liver microsomes at 5 uM by LC-MS/MS analysis; assay type: ADME, Microsome; method in brief: as §1
[19] = test system: HCT-116; experiment: Antiproliferative activity against human HCT116 cells after 48 hrs; assay type: functional, cell-based; details: HCT-116, 48 h
[20] = biological target: Cyclin-dependent kinase 2 (Homo sapiens) (UniProt P24941); experiment: Inhibition of CDK2 in human HCT116 cells assessed as Rb phosphorylation at 40 nM after 24 hrs by Western blot analysis; assay type: cell-based; details: HCT-116; method in brief: as §5
[21] = test system: Ramos; experiment: Antiproliferative activity against human Ramos cells after 48 hrs; assay type: functional, cell-based
[22] = test system: HCT-116; experiment: Antitumor activity against human HCT116 cells xenografted in po dosed BALB/c nude mouse assessed as tumor growth inhibition; assay type: functional, organism-based; method in brief: as §3
[23] = Half life in rat liver microsomes at 5 uM by LC-MS/MS analysis; assay type: ADME, Microsome; method in brief: as §1
[24] = Apparent permeability of the compound from basolateral to apical side in human Caco2 cells at 5 uM after 21 to 28 days by LC/MS analysis; assay type: ADME, cell-based; details: Caco-2; method in brief: as §4
[25] = test system: HL-60; experiment: Antiproliferative activity against human HL60 cells after 48 hrs; assay type: functional, cell-based; details: HL-60, 48 h
[26] = Terminal half life in BALB/c mouse at 75 mg/kg, po by LC-MS/MS analysis; assay type: ADME, organism-based; set-up: dose 75 mg/kg, route oral; details: in vivo, read-out: beta t1/2 (converted)
Method in brief: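 Male BALB/c mice, ~10−12 weeks, 17−22 g. Given 75 mg/kg by oral gavage as a suspension in 0.5% methylcellulose/0.1% Tween 80. Serial blood taken by cardiac puncture over 0−24 h into K3EDTA; plasma stored at −70 °C. Analysis by LC−MS/MS, parameters by noncompartmental methods.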

## CN1C/C=C/CCOc2cccc(c2)-c2ccnc(n2)Nc2cccc(c2)C1 [ZOTIRACICLIB]
[1]
  inhibition in vivo at 75 mg/kg: 42%
[2]
  inhibition in vivo at 15 mg/kg: 63%
[3]
  half-life at 5 µM: 33 min
[4]
  AUC(0-inf): 2520 ng·h/mL
[5]
  growth inhibition (GI): Active
[6]
  Papp A→B at 5 µM: 28 ×10⁻⁶ cm/s
[7]
  inhibition: Active
[8]
  solubility at 250 µM: 71.8 µg/mL (≈ 193 µM)
[9]
  AUC(0-inf): 752 ng·h/mL
[10]
  fraction unbound at 4 h, 1000 ng/ml: 0.001
[11]
  bioavailability: 37%
[12]
  clearance: 110 mL/min/kg
[13]
  bioavailability: 4%
[14]
  pIC50: 7.14
[15]
  pIC50: 6.02
[16]
  growth inhibition (GI): Dose-dependent effect
[17]
  bioavailability: 24%
[18]
  half-life at 5 µM: 45 min
[19]
  pIC50: 7.10
[20]
  inhibition: Active
[21]
  pIC50: 7.48
[22]
  growth inhibition (GI): Dose-dependent effect
[23]
  half-life at 5 µM: 11 min
[24]
  Papp B→A at 5 µM: 27.4 ×10⁻⁶ cm/s
[25]
  pIC50: 7.23
[26]
  half-life: 366 min
